Published values of several laboratories.
Each line is one published result; the experiments were not run side by side.
ADORA2A: Adenosine receptor A2a (ADORA2A, Homo sapiens, UniProt P29274)
HDAC2: Histone deacetylase 2 (HDAC2, Homo sapiens, UniProt Q92769)
HTR2A: 5-hydroxytryptamine receptor 2A (HTR2A, Homo sapiens, UniProt P28223)

SMILES	target	assay	quantity	value
CC(C)=CCNc1ncnc2c1ncn2[C@@H]1O[C@H](CO)[C@@H](O)[C@H]1O	ADORA2A	G protein activation, agonist	EC50	6.4 µM
O=C(NO)c1cncc(OS(=O)(=O)Oc2ccc(C(F)(F)F)cc2)c1	HDAC2	enzyme activity, inhibitor, fluorescence	Ki	1.31 µM
Cc1[nH]c2ccccc2c1SCCNC(=O)C1NCCC1C1CC1 (stereo not drawn)	HTR2A	calcium signal, antagonist	IC50	31.7 µM
C=CCO[C@H]1O[C@H](CO)[C@@H](OP(=O)(O)O[C@H]2O[C@H](CO)[C@@H](O)[C@H](O)[C@@H]2O)[C@H](O)[C@@H]1O	CLEC4E (Homo sapiens, UniProt Q9ULY5)	binding, BLI	Kd	1.59 µM
CN(C)c1ncnc2c1ncn2[C@@H]1O[C@H](CO)[C@@H](O)[C@H]1O	ADORA2A	G protein activation, agonist	EC50	3.2 µM
N#C[C@@]12C[C@@H]1[C@@H](n1cnc3c(N[C@@H](C4CCC4)C4CC4)nc(I)nc31)[C@H](O)[C@@H]2O	ADORA2A	ligand displacement, radioligand	Ki	> 10 µM
COc1ccccc1CC1CCN(CC(=O)c2cc(C)[nH]c2C)C1 (stereo not drawn)	HTR2A	calcium signal, antagonist	IC50	13.2 µM
N#C[C@@]12C[C@@H]1[C@@H](n1cnc3c(NCc4cccc(Cl)c4)nc(I)nc31)[C@H](O)[C@@H]2O	HTR2A	ligand displacement, radioligand	Ki	4.9 µM
O=C(/C=C/c1cccc(OS(=O)(=O)Oc2ccc(C(F)(F)F)cc2)c1)NO	HDAC2	enzyme activity, inhibitor, fluorescence	Ki	0.105 µM
